Shown are actives, neighbours in structure and some others; about 2.8% of the full set was active somewhere.
HEK293 NFkB inh – lowers PMA/ionomycin-induced NF-kB signal in HEK293 cells; HEK-293 NF-kB luciferase reporter, luminescence; inhibition, % at 3 µM; hit rate 0.21% among 62,000; AID 465;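 active = inhibition above the mean of all tested compounds plus 3 SD, cut at about 40% in these data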;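 also: 0% = stimulated DMSO wells and 100% = 10 µM reference inhibitor 5653914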
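Material: HEK-293 cells with stable firefly luciferase reporter driven by four HIV NF-kB elements / Also added: PMA plus ionomycin mix as NF-kB-activating stimulus / Compound dosing: 3 µM once, 0.30% DMSO / Times: 1 h pretreatment, 16 h stimulation, 37 °C / Signal: luminescence / Evaluation: per-plate % inhibition versus controls / Benchmarks: DMSO and 10 µM reference inhibitor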
RORA act – RORA (human) activation; P35398; CHO-K1 Gal4-RORA LBD luciferase reporter, luminescence; percent increase over mock-subtracted basal signal; activation, % at 10 µM; hit rate 1.5% among 65,000; AID 560;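 active = activation above the mean of all tested compounds plus 3 SD, cut at about 49% in these data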;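 also: 0% = DMSO-treated RORA cells and 100% = added signal equal to DMSO minus mock-transfected cells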
Target sequence (P35398 whole entry, looked up, the tested form may be a part): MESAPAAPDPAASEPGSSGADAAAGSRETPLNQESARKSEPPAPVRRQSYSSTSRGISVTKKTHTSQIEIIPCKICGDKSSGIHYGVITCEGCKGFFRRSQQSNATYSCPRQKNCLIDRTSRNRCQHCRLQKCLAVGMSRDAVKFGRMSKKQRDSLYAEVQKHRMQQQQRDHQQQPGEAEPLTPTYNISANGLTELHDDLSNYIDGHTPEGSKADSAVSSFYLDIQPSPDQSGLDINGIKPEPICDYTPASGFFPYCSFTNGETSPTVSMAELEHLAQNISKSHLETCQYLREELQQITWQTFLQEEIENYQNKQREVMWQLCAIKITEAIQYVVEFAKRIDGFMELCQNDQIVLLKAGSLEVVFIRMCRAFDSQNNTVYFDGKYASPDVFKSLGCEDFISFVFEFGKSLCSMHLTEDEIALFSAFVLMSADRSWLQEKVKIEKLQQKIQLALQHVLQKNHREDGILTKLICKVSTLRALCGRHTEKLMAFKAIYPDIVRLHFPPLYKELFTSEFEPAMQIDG
MT1-MMP txn act – MT1-MMP promoter transcription activation; AID 750; hit rate 0.16% among 86,000; activation factor at 10 µM; HT1080 MT1-MMP promoter luciferase reporter, luminescence, overnight; hits give high values;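 active = activation factor of at least 2 for MT1-MMP transcription at 10 µM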
Jurkat tox 60K – cytotoxic compounds reducing Jurkat cell viability; hit rate 1.2% among 56,000; inhibition, % at 4 µM; Jurkat E6.1 viability, ATP luminescence, 48 h; AID 463;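 active = inhibition above the mean inhibition of all tested compounds plus 3 SD, cut at about 28% in these data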
SF-1 act – activators of human nuclear receptor SF-1; CHO-K1 Gal4-SF-1 LBD luciferase reporter; % increase over DMSO SF-1-specific signal; hit rate 1.9% among 65,000; AID 522; Q13285; activation, % at 10 µM;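 active = activation above the mean activation of all tested compounds plus 3 SD, cut at about 50% in these data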
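Material: CHO-K1 cells with Gal4–hSF-1 LBD chimera plus Gal4-driven luciferase / Input: 4,000 CHO-K1 cells per well / Incubation: compound exposure 20 h at 37 °C / Signal: luminescence read 15 min after SteadyLite luciferase reagent, after room-temperature equilibration / Read-out: percent activation versus DMSO / Benchmarks: DMSO negative control and −SF1 background wells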
Numbers without * were called inactive; x = not tested or not shown.

SMILES	HEK293 NFkB inh	RORA act	MT1-MMP txn act	Jurkat tox 60K	SF-1 act
C=CCN(CC=C)S(=O)(=O)c1ccc(NC(=O)COc2ccccc2OC)cc1	x	x	1	x	x
CCCCOc1ccccc1C1CC(=O)NC2=C1C(=O)CCC2 (centres undefined)	18.1	25.6	0.5	74.2*	-20.8
CCCOc1ccccc1C1CC(=O)NC(C)=C1C(=O)OCC(C)C (centres undefined)	8.1	-5.6	1.2	4.0	-12.0
C=CCSc1nnc(CSc2nc3sc4c(c3c(=O)[nH]2)CCCC4)n1-c1ccccc1	-2.7	36.6	1.1	2.5	-5.1
CCOC(=O)c1[nH]c2c(c1C)C(=O)CC(c1ccc(OCC)c(OC)c1)C2 (centres undefined)	16.3	-22.6	x	x	13.1
O=C(Nc1nnc(C2CCCO2)s1)c1cccs1 (centres undefined)	-10.6	36.4	1.3	3.1	36.1
Cc1nc2ncnn2c(C)c1Cc1c(Cl)cccc1Cl	x	x	1.3	x	x
COC(=O)c1sc(N)c(C(=O)OC)c1COC(=O)c1c(C)noc1C	20.8	29.1	0.6	93.5*	9.2
Cc1cc(NC(=O)c2cccs2)n(-c2ccccc2)n1	x	x	1.1	x	x
O=C(CCNS(=O)(=O)c1cccs1)N1CCCCCC1	1.2	31.7	1.7	5.1	59.9*
Cc1cc2ncc(-c3ccc(Cl)cc3)c(N)n2n1	-4.6	34.6	1.4	-9.3	55.4*
Cc1ccc(N2CCN(C(=O)N3CCCC3)CC2)cc1Cl	12.6	-8.4	1.2	8.7	-21.8
Cc1noc(C)c1COC(=O)C1CC(O)CN1S(=O)(=O)c1ccc(Cl)cc1 (centres undefined)	19.1	17.3	1.1	3.0	-1.6
COc1ccc(C2=Nn3c(nnc3-c3ccc(OC)cc3)SC2)cc1	24.6	-11.1	0.5	93.2*	-18.1
Nc1c(C(=O)c2ccc(F)cc2)oc2ccccc12	11.3	7.6	1.4	2.6	17.7
COc1ccc(-n2ncc3c(NCCN4CCOCC4)ncnc32)cc1	x	x	1.3	x	x
CCOC(=O)Nc1ccc2c(c1)N(C(=O)C(C)N1CCCC1)c1ccccc1CC2 (centres undefined)	x	x	0.9	x	x
COC(=O)COc1ccc(S(=O)(=O)N2CCc3ccccc3C2)cc1	x	x	1.1	x	x
COc1ccc(/C=N/n2c(SC)nnc2-c2ccccc2)c(OC)c1OC	-1.8	48.5	0.9	67.6*	-3.0
COc1ccc(C2=Nn3c(nnc3-c3ccccc3OC)SC2)cc1OC	46.9*	-55.4	0.3	99.2*	-44.1
O=C(CSc1nnnn1-c1ccc2c(c1)OCO2)NCc1ccccc1	15.9	40.0	1.1	58.4*	37.6
CCCSc1nnc(-c2c[nH]c3ccccc23)n1C	-7.7	30.3	1.3	-0.1	51.6*
COc1ccc(-n2ncc3c(NCc4ccco4)ncnc32)cc1	-33.1	61.6*	1.5	6.9	68.7*
Cc1nc2nc(-c3ccccc3)nn2c(C)c1Cl	-10.2	77.0*	2.2*	-0.1	102.6*
CC(=O)C(C(C)=O)c1c(Cl)c(O)c(O)c2c(C(=O)c3ccccc3)coc12	10.1	-12.2	1	49.3*	2.4
SMILES	HEK293 NFkB inh	RORA act	MT1-MMP txn act	Jurkat tox 60K	SF-1 act
CN1CCc2c(sc3nc(SCC(N)=O)n(-c4ccccc4)c(=O)c23)C1	-0.5	5.0	1.1	x	-7.4
CCN1CCN(c2ncnc3c2cnn3-c2ccccc2)CC1	-11.3	46.2	1.4	5.4	56.5*
Nc1nc2c(s1)CCc1c-2cnn1-c1ccccc1	-29.5	16.8	1.3	32.2	91.1*
Cc1cc(S(=O)(=O)Nc2ccccc2C)ccc1F	9.0	-7.2	1.1	0.6	-12.2
O=C(O)CCCNS(=O)(=O)c1cccs1	11.9	-24.1	1	12.7	-12.8
O=C(CC(SCc1ccco1)c1ccc(O)cc1)c1cccs1 (centres undefined)	17.8	87.3*	1.7	24.6	30.8
Cc1ccc(-c2nc3cnccn3c2Nc2ccccc2)o1	1.0	49.2*	1	0.2	37.2
CC(C)(C)NC(=O)Cn1c(-c2nonc2N)nc2ccccc21	x	x	1	x	x
COC(=O)Nc1nn(Cc2ccccc2F)cc1Br	8.3	-4.6	1.1	-5.3	-8.5
COCCn1c(N)c(NCc2ccccc2)c(=O)n(CC(=O)Nc2cc(C)ccc2C)c1=O	20.1	-7.0	1	-1.8	16.5
CC(=O)c1c(C)[nH]c(C(=O)Nc2ccc3c(c2)OCCO3)c1C	-41.6	8.9	0.9	5.3	60.9*
Cc1ccccc1OCc1nc(-c2ccc(NC(=O)c3ccco3)cc2)no1	-24.8	58.2*	1.2	x	27.9
CCN(CC(=O)NC1CCS(=O)(=O)C1)c1ccc(S(C)(=O)=O)cc1[N+](=O)[O-] (centres undefined)	x	x	1.2	x	x
